Experimental data reported in ChEMBL document CHEMBL2029242 (J Med Chem, 2012).

What was measured:
Liver [1] = test: Intrinsic clearance in mouse liver microsomes; format: ADME, Microsome
DU-145 = test: Cytotoxicity against human DU145 cells expressing wild type BRAF after 72 hrs by cell titer blue assay; format: functional, cell-based; details: DU-145, 72 h
Method in brief: (§1)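 Cells were grown in ATCC-recommended media and kept overnight in 0.5% serum. They were then exposed to compound for 72 h, and Cell Titer Blue was added for 3 h. EC50 came from fluorometric concentration−response curves, run in duplicate and repeated at least once.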

PC-3 = test: Cytotoxicity against human PC3 cells expressing wild type BRAF after 72 hrs by cell titer blue assay; format: functional, cell-based; details: PC-3, 72 h; method in brief: as §1
Mus musculus [2] = test: Inhibition of BRAF V600E mutant-mediated MEK phosphorylation in human COLO205 cells xenografted in athymic nude mouse at 55 mg/kg, po after 2 hrs; format: functional; details: COLO 205, 2 h
Method in brief: (§2)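 Mice bearing Colo-205 xenografts got one oral dose in 22% HPβCD; vehicle controls were run. Tumors were collected at time points over 24 h and lysed. pMEK and total MEK in the lysates were measured by immunoblotting and ELISA, and pMEK was normalized to total MEK.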

Hs-578T = test: Cytotoxicity against human Hs578T cells expressing wild type BRAF after 72 hrs by cell titer blue assay; format: functional, cell-based; method in brief: as §1
Cytochrome P450 2C9 = Cytochrome P450 2C9 (Homo sapiens, UniProt P11712); test: Inhibition of human CYP2C9; format: ADME
Method in brief: (§3)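 Pooled human liver microsomes (0.25 mg/mL) with NADPH (1 mM) and five pooled probe substrates (testosterone, diclofenac, dextromethorphan, mephenytoin, phenacetin). Test compound ran at eight concentrations, 0.31−40 μM, 20 min at 37 °C, with pooled control inhibitors in parallel. Isoform-specific metabolites were measured by LC-MS/MS.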

LNCaP = test: Cytotoxicity against human LNCAP cells expressing wild type BRAF after 72 hrs by cell titer blue assay; format: functional, cell-based; method in brief: as §1
Mus musculus [3] = test: Toxicity in athymic nude mouse xenografted with human COLO205 cells at 30 mg/kg, po bid for 14 days measured upto 1 week post dosing; format: organism-based, COLO 205; design: dose 30 mg/kg, route oral; details: in vivo
Method in brief: (§4)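 Athymic nude mice (20–25 g) were inoculated subcutaneously in the flank with 1×10^6 Colo-205 cells. At 150–200 mm3 they were randomized (n = 10/group) to oral vehicle (22% HPβCD) or 10, 30 or 100 mg/kg BID for 14 days. Calipers were used three times weekly. Body weight and behavior were monitored, with 7–10 days of follow-up after dosing. Partial regression meant volume falling in ≥3 successive measurements, ending below baseline but still palpable.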

[4] = target: Tyrosine-protein kinase JAK3 (Homo sapiens, UniProt P52333); test: Inhibition of JAK3 in human HEK293 cells after 1 hr by competition binding assay; format: cell-based
Method in brief: (§5)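 Unbound kinase was captured on immobilized affinity ligand and quantified by qPCR. Kd came from eleven serial 3-fold dilutions, as the mean of duplicates.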

[5] = target: Serine/threonine-protein kinase B-raf (Homo sapiens, UniProt P15056); test: Inhibition of wild type BRAF in human HEK293 cells after 1 hr by competition binding assay; format: cell-based
Method in brief: (§6)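 KINOMEscan competition binding. Binding reactions ran at rt for 1 h. Unbound kinase was captured on an immobilized affinity ligand and quantified by qPCR. Each kinase was tested individually.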

[6] = target: Hepatocyte growth factor receptor (Homo sapiens, UniProt P08581); test: Inhibition of cMET in human HEK293 cells after 1 hr by competition binding assay; format: cell-based; method in brief: as §6
Liver [7] = test: Intrinsic clearance in dog liver microsomes; format: ADME, Canis lupus familiaris, Microsome
Method in brief: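 Pooled liver microsomes (0.5 mg/mL) were premixed with 0.1 M phosphate buffer pH 7.4, 6.5 mM MgCl2 and test compound (1 μM final, 0.2% DMSO). NADPH (1 mM) started the reaction at 37 °C, in duplicate. Minus-NADPH and testosterone controls were included. Aliquots were taken at 0, 5, 15, 30 and 60 min and quenched in acetonitrile containing internal standard.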

Cytochrome P450 2D6 = Cytochrome P450 2D6 (Homo sapiens, UniProt P10635); test: Inhibition of human CYP2D6; format: ADME; method in brief: as §3
COLO 205 = test: Cytotoxicity against human COLO205 cells expressing BRAF V600E mutant after 72 hrs by cell titer blue assay; format: functional, cell-based; details: COLO 205, 72 h; method in brief: as §1
[8] = Tmax in athymic nude mouse at 100 mg/kg, po; format: ADME, organism-based; design: dose 100 mg/kg, route oral; details: in vivo
Method in brief: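 Female athymic nude mice (20–25 g, n = 3) received a single oral dose of 100 mg/kg in Pharmatek #6, calculated as free base. Blood was drawn into K3EDTA at 15 and 30 min and at 1, 2, 4, 6 and 24 h. Plasma was analyzed by LC-MS/MS. Parameters came from noncompartmental linear-trapezoidal analysis; mean ± SD reported.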

[9] = target: Serine/threonine-protein kinase B-raf (Homo sapiens, UniProt P15056, V600E)
Mus musculus [10] = test: Toxicity in athymic nude mouse xenografted with human COLO205 cells at 10 mg/kg, po bid for 14 days; format: organism-based, COLO 205; design: dose 10 mg/kg, route oral; details: in vivo, 336 h; method in brief: as §4
Aurora kinase B = Aurora kinase B (Homo sapiens, UniProt Q96GD4); test: Inhibition of Aurora B in human HEK293 cells after 1 hr by competition binding assay; format: cell-based; method in brief: as §6
[11] = target: Mitogen-activated protein kinase 1 (Homo sapiens, UniProt P28482); test: Inhibition of ERK2 in human HEK293 cells after 1 hr by competition binding assay; format: cell-based; method in brief: as §6
[12] = Half life in Cynomolgus monkey liver microsomes; format: ADME, Macaca fascicularis, Microsome
Method in brief: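 Pooled liver microsomes (0.5 mg/mL) in 0.1 M phosphate pH 7.4 with 6.5 mM MgCl2 and compound at 1 μM (0.2% DMSO). NADPH (1 mM) started the reaction at 37 °C, with minus-NADPH and testosterone controls. Aliquots taken at 0, 5, 15, 30 and 60 min were quenched in acetonitrile; duplicates.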

[13] = target: Tyrosine-protein kinase ABL1 (Homo sapiens, UniProt P00519); test: Inhibition of Abl1 in human HEK293 cells after 1 hr by competition binding assay; format: cell-based; method in brief: as §6
[14] = target: Phosphatidylinositol 4,5-bisphosphate 3-kinase catalytic subunit alpha isoform (Homo sapiens, UniProt P42336); test: Inhibition of PIK3-CA in human HEK293 cells after 1 hr by competition binding assay; format: cell-based; method in brief: as §5
[15] = Cmax in athymic nude mouse at 100 mg/kg, po; format: ADME, organism-based; design: dose 100 mg/kg, route oral; details: in vivo
Method in brief: (§7)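 Single-dose PK. Rats: male Sprague−Dawley, jugular-catheterized, 1 mg/kg iv in 3:1 PEG400/water (n = 2) and 10 mg/kg po in Pharmatek #6 (n = 3). Female athymic nude mice: 100 mg/kg po in Pharmatek #6 (n = 3). Beagle dogs and male cynomolgus monkeys (n = 3): crossover, 1 mg/kg iv and 10 mg/kg po in 22% HPβCD, overnight fast. Plasma LC-MS/MS to 24 h; noncompartmental parameters, mean ± SD.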

[16] = target: Mitogen-activated protein kinase 3 (Homo sapiens, UniProt P27361); test: Inhibition of ERK1 in human HEK293 cells after 1 hr by competition binding assay; format: cell-based; method in brief: as §6
Mus musculus [17] = test: Inhibition of BRAF V600E mutant-mediated MEK phosphorylation in human COLO205 cells xenografted in athymic nude mouse at 30 mg/kg, po after 2 hrs; format: functional; details: COLO 205, 2 h; method in brief: as §2
[18] = Clearance in beagle dog at 1 mg/kg, iv and 10 mg/kg, po; format: ADME, organism-based, Canis lupus familiaris; details: in vivo; method in brief: as §7

Cytochrome P450 2D6, sequence (P10635 whole entry): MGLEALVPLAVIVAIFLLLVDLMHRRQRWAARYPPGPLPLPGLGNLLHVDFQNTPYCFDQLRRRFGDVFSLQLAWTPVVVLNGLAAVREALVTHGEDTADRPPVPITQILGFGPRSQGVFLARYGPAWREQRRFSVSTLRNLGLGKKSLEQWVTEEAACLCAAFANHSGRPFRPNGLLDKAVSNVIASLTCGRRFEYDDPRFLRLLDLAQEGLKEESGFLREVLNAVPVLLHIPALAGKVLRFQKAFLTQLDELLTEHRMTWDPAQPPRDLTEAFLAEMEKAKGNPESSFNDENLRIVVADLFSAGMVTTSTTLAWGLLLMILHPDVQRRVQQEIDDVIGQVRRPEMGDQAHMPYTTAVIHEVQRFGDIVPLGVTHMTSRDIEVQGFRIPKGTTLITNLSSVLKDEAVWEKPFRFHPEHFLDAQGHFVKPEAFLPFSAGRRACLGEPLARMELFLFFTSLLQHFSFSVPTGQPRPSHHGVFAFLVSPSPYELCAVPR
Mitogen-activated protein kinase 1, sequence (P28482 whole entry): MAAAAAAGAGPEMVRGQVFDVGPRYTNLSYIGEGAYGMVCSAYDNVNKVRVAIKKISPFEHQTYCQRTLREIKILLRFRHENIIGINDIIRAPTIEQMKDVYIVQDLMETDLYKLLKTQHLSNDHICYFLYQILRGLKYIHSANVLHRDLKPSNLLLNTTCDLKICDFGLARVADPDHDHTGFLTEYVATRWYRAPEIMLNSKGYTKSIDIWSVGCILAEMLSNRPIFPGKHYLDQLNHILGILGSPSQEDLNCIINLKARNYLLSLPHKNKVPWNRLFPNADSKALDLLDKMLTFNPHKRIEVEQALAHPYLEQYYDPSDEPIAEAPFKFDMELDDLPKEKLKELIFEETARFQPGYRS
Phosphatidylinositol 4,5-bisphosphate 3-kinase catalytic subunit alpha isoform, sequence (P42336 whole entry, canonical isoform): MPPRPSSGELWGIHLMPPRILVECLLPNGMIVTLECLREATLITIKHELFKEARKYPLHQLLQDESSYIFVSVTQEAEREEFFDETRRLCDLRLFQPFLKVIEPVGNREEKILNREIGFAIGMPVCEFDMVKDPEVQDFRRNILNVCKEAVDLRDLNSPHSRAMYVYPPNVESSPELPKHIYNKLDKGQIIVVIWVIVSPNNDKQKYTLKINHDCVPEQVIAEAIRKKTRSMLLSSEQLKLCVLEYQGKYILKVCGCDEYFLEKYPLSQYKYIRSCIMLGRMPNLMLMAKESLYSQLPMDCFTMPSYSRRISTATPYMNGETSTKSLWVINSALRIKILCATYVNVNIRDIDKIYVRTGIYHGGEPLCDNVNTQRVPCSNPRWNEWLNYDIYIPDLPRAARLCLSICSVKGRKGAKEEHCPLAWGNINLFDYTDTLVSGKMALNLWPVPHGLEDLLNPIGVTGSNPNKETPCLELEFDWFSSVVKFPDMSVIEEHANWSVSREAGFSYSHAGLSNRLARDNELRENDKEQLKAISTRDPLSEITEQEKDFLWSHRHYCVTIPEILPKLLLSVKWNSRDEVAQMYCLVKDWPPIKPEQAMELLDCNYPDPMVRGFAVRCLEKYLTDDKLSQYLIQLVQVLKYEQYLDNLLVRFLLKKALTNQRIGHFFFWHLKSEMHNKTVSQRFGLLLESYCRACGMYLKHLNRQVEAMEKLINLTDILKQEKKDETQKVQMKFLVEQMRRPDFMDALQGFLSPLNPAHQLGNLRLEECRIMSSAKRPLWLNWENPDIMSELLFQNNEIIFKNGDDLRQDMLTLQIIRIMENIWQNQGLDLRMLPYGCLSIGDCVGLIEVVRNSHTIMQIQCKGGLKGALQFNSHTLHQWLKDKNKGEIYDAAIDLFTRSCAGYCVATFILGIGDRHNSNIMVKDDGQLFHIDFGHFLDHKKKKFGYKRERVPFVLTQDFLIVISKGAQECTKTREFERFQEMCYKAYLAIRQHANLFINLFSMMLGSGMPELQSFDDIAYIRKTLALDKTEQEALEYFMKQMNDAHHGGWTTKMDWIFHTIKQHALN
Serine/threonine-protein kinase B-raf (Homo sapiens, UniProt P15056), sequence (P15056 whole entry): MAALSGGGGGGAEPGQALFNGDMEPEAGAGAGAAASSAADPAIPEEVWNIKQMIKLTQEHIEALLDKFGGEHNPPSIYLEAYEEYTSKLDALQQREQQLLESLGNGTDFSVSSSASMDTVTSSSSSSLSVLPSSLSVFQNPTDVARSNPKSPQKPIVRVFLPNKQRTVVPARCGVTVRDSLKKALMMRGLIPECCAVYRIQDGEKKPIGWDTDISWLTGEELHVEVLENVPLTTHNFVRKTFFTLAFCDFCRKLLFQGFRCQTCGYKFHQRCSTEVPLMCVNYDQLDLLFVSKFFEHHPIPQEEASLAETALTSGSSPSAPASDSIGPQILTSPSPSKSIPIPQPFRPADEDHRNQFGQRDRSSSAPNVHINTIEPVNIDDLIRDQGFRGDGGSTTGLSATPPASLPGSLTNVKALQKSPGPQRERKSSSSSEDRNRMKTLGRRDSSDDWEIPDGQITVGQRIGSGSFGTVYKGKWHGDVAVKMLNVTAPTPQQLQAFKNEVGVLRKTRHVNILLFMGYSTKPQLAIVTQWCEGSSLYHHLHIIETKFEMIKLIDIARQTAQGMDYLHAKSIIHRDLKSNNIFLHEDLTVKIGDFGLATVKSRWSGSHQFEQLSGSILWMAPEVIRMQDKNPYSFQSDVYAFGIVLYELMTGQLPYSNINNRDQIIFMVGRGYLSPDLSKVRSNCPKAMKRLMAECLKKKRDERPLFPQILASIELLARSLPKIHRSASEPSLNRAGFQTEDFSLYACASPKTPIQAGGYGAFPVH
Cytochrome P450 2C9, sequence (P11712 whole entry, canonical isoform): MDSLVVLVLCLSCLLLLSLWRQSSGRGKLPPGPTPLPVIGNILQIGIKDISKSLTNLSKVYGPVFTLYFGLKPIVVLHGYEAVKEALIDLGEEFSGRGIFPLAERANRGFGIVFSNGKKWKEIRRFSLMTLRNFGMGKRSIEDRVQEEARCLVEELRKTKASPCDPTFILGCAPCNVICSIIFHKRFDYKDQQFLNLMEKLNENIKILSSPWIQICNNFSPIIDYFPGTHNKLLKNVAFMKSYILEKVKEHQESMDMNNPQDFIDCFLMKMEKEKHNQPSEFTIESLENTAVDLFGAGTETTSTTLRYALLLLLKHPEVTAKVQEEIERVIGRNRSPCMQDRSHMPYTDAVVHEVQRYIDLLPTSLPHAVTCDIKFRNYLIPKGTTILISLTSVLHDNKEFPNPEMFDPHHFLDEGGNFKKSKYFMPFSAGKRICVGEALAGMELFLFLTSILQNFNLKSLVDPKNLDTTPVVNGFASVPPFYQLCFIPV
Mitogen-activated protein kinase 3, sequence (P27361 whole entry): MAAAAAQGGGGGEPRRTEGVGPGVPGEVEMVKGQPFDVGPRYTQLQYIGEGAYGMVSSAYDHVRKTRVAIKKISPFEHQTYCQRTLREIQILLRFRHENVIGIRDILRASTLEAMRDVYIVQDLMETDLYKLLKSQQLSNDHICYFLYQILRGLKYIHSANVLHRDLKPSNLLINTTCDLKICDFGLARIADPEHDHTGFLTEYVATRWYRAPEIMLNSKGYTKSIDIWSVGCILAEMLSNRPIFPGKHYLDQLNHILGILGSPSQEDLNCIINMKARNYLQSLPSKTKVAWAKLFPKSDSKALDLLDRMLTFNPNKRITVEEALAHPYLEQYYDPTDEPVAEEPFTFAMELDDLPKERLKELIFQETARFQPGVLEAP
Hepatocyte growth factor receptor, sequence (P08581 whole entry): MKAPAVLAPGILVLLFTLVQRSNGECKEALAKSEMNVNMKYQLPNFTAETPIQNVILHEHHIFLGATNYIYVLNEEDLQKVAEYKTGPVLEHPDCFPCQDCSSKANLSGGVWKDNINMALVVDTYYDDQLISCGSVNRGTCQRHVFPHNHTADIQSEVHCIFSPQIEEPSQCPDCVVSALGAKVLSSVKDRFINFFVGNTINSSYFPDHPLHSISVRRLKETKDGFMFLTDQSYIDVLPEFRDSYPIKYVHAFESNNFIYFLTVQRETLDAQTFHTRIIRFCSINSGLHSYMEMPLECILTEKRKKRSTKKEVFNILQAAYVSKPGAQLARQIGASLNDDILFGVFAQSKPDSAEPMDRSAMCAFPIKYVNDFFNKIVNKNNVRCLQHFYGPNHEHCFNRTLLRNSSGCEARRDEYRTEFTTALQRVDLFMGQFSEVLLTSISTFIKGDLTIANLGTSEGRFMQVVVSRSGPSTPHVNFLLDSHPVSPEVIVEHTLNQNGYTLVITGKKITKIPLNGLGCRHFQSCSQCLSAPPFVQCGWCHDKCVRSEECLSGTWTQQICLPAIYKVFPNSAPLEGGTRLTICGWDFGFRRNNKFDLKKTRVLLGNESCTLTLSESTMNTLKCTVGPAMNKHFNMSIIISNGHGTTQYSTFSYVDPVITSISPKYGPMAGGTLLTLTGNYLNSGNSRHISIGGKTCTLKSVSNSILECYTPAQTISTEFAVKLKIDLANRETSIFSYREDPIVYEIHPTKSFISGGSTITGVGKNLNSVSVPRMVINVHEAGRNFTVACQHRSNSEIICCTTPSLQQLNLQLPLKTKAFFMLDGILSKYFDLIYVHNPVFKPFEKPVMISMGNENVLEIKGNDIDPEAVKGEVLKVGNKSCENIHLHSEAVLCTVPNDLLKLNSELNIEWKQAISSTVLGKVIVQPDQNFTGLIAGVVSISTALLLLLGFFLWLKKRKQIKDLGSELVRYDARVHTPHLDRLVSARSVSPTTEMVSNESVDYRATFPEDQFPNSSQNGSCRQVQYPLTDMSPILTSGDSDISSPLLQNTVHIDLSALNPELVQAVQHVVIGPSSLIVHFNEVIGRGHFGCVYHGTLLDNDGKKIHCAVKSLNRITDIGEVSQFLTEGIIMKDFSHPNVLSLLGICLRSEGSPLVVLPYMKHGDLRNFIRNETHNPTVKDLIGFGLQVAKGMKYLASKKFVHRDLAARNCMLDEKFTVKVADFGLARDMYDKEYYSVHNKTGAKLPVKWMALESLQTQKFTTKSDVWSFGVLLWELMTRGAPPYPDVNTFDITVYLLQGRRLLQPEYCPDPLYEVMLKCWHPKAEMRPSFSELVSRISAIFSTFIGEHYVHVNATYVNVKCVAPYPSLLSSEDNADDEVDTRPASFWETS

In the case of `COc1cc2ncnc(Oc3cccc(NC(=O)Nc4cc(C(C)(C)C(F)(F)F)on4)c3)c2cc1OC` [CEP-32496], the CLH (Liver [1]) is reported as under 23 µL/min/mg, the EC50 (DU-145) is reported as 2910 nM and the EC50 (PC-3) is reported as 6260 nM. The inhibition in vivo at 55 mg/kg (Mus musculus [2]) was 75%, the EC50 (Hs-578T) was 2740 nM and the IC50 (Cytochrome P450 2C9) was over 10000 nM. For the same compound, the EC50 (LNCaP) was 6630 nM, the Activity (Mus musculus [3]) was “Non-toxic” and the Kd [4] was over 10000 nM. It also gave a Kd [5] of 36 nM, a Kd [6] of 513 nM and a CLH (Liver [7]) of under 23 µL/min/mg. For the same compound, the IC50 (Cytochrome P450 2D6) was over 10000 nM, the EC50 (COLO 205) was 36 nM and the Tmax [8] was 1.3 h. The Kd [9] was 14 nM, the Activity (Mus musculus [10]) was “Non-toxic” and the Kd (Aurora kinase B) was over 10000 nM. For the same compound, the Kd [11] was over 10000 nM, the half-life [12] was over 1 h and the Kd [13] was 3 nM. For the same compound, the Kd [14] was over 10000 nM, the Cmax [15] was 35.6 µM and the Kd [16] was over 10000 nM. For the same compound, the inhibition in vivo at 30 mg/kg (Mus musculus [17]) was 50% and the clearance [18] was 5 mL/min/kg.
